Rows were chosen to be rich in hits. Some 1.8% of all compounds tested hit in one or more screens of this group.
C2C12 statin – suppression of simvastatin myotoxicity. C2C12 myotubes + simvastatin, ATP luminescence, 48 h; scaled: DMSO 0, geranylgeraniol control 100. rescue of ATP level, % at 7.49 µM. AID 602340. 0.78% of 330,000 active;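 active = mean ATP rescue above about 67%, or every replicate alone reaching that limit, limit read from the data, passing the limit was not always enough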;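 note: myotubes were challenged with 10 µM simvastatin during compound exposure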
Efflux pump mplx – blocks antifungal efflux pumps in multiplex yeast assay; 0.44% of 330,000 active; AID 485275; inhibition, % at 10 µM; S. cerevisiae Candida pump triplex, Nile Red efflux;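 active = plate passing quality check with inhibition over a set limit, or well fluorescence over plate mean plus 4 SD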;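 note: Nile Red retained in pooled yeast measured as flow cytometry median fluorescence; higher means more Nile Red kept so more efflux inhibition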
Mot1-301 SUMO – inhibitors of SUMOylation pathway: yeast Mot1-301 growth rescue; 1% of 320,000 active; growth rescue, % at 18.8 µM; S. cerevisiae Mot1-301 growth rescue, ATP luminescence, 38.5C; percent above DMSO median, 100 means doubled; AID 2716;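 active = every valid replicate shows activation above 250% relative to neutral control wells; inactive = the rest, any valid replicate at or below 250%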
Cneo AK release – Cryptococcus neoformans lysis via adenylate kinase release | C. neoformans lysis, adenylate kinase release luminescence, 4 h; normalised: neutral wells 0, clomiphene wells 100 | lysis activity, % at 15 µM | 0.2% of 360,000 active;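 active = mean lysis activity across replicates of at least 80%, whatever share of replicates individually reach that level; inactive = mean lysis activity below 80%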
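Schedule: static 4 h at 37 °C with compound, 1 h detection; system: C. neoformans cells; benchmarks: Clomiphene as positive control; buffer or medium: fresh YPD medium; measure: luminescence rise reflecting yeast cell lysis; measured by: luminescent adenylate kinase detection reagent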
Yeast cmpd fluor – compound fluorescence in yeast efflux pump counter-screen; shares compounds with Efflux pump mplx; S. cerevisiae AD/pABC3, flow cytometry; fluorescence ratio to DMSO, % at 10 µM; 4% of 1,700 active;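 active = fluorescence ratio to DMSO above its plate's cutoff, the plate mean ratio plus 5 SD, cut at about 210% in these data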;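 note: unstained yeast with no Nile Red so the signal is compound autofluorescence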
CaMdr1 efflux inh – blocks the Candida albicans Mdr1 efflux pump in yeast. shares compounds with Efflux pump mplx. S. cerevisiae AD/CaMDR1, Nile Red efflux, flow cytometry. inhibition, % at 10 µM. 1% of 1,700 active; in the data active = inhibition above about 26%;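 note: higher means more Nile Red retained so more efflux inhibition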
CaCdr2 efflux inh – Candida Cdr2 efflux pump inhibition; shares compounds with Efflux pump mplx; S. cerevisiae AD/CaCDR2, Nile Red retention, flow cytometry; Nile Red retention ratio vs DMSO, % at 10 µM; 4% of 1,700 active; AID 588520; in the data active = Nile Red retention ratio vs DMSO above about 190%;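 note: higher ratio means more blocking of Cdr2 efflux of the dye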
Cdr1 pump inh – Candida Cdr1 efflux pump inhibition; shares compounds with Efflux pump mplx; S. cerevisiae AD/CaCDR1, Nile Red efflux, flow cytometry; inhibition, % at 10 µM; 1% of 1,700 active; AID 588522;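 active = inhibition above the screen-wide mean plus twice its standard deviation, cut at about 32% in these data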
Numbers stand for hits; i = inactive; nt = no result shown; + = active, no number.

SMILES	C2C12 statin	Efflux pump mplx	Mot1-301 SUMO	Cneo AK release	Yeast cmpd fluor	CaMdr1 efflux inh	CaCdr2 efflux inh	Cdr1 pump inh
COc1cc(OC)cc(C(=O)NNC(=O)CN2C(=O)NC(C)(c3ccccc3)C2=O)c1 (centres undefined)	i	i	i	i	nt	nt	nt	nt
O=C(N1CCOCC1)N1CCN(S(=O)(=O)c2cccc([N+](=O)[O-])c2)CC1	i	1.8	i	i	i	i	i	i
CCOC(=O)N1CCN(c2ncnc3scc(-c4ccccc4)c23)CC1	i	i	i	i	nt	nt	nt	nt
COC(=O)C(c1ccccc1)C1(O)CC(C)N(C)CC1C (centres undefined)	i	i	i	i	nt	nt	nt	nt
COc1ccc(S(=O)(=O)N(C)C[C@@H]2OCCCC[C@H](C)Oc3ccc(NS(=O)(=O)c4c(C)noc4C)cc3C(=O)N([C@@H](C)CO)C[C@H]2C)cc1	nt	nt	nt	i	nt	nt	nt	nt
N#Cc1ccc(-c2ccc3c(c2)[C@H]2[C@H](CCN2C(=O)Cc2ccccc2)[C@H](CO)N3)cc1	i	nt	nt	i	nt	nt	nt	nt
O=C(C[C@@H]1CC[C@@H]2[C@H](COC[C@@H](O)CN2Cc2cccc(C(F)(F)F)c2)O1)NCc1ccc(Cl)cc1	i	nt	nt	i	nt	nt	nt	nt
O=C(NCc1ccc(/C=N\NC(=O)C(=O)Nc2ccccc2Br)o1)C(=O)Nc1ccccc1	i	0.7	i	i	i	i	i	i
O=C(Nc1ccccc1O)c1ccccc1O	i	1.1	i	i	i	i	i	i
OC[C@@H]1CN(Cc2ccc(Cl)cc2)C[C@H](n2cnc3c(NC4CCCC4)ncnc32)O1	i	nt	nt	i	nt	nt	nt	nt
Cc1c(C(=O)N2CCN(S(C)(=O)=O)CC2)oc2ccccc12	i	i	i	i	nt	nt	nt	nt
c1ccc(-c2ccc3c(c2)c2c4n3CCN=C4CCC2)cc1	nt	0.3	i	i	i	i	i	i
CNCc1ccccc1OCC(=O)Nc1ccccc1	i	8.2	i	i	i	i	i	i
O=[N+]([O-])c1ccc(COc2ccc(-c3[nH]ncc3-c3ccc(Cl)cc3)c(O)c2)cc1	i	17.7	i	i	i	i	i	i
CN(CCC#N)C(=O)COC(=O)c1ccc2c(c1)C(=O)N(C1CCCCC1)C2=O	nt	6.2	i	i	i	i	i	i
Cn1cc(Br)c(C(=O)NNC(=O)c2ccc(Cl)cc2)n1	i	8.9	i	nt	i	i	i	i
C[C@H](CO)N1C[C@H](C)[C@H](CN(C)Cc2ccc(-c3ccccc3)cc2)Oc2ccc(NC(=O)CCCCCC(=O)Nc3ccccc3N)cc2CC1=O	i	nt	nt	i	nt	nt	nt	nt
N#C/C(=C\c1ccco1)c1nc2ccccc2s1	nt	i	i	nt	i	i	i	i
O=C(O)C1Sc2[nH]c(=O)sc2C2c3cc(Br)ccc3OC(=O)C12 (centres undefined)	nt	1.5	i	nt	i	i	i	i
NC(=O)c1ccccc1Br	i	i	i	i	nt	nt	nt	nt
O=C(C1CCCO1)N1CCN(S(=O)(=O)c2ccccc2)CC1 (centres undefined)	nt	5.9	i	nt	i	i	i	i
c1ccc(CN(Cc2ccco2)C(c2ccncc2)c2nnnn2C2CCCC2)cc1 (centres undefined)	i	0.6	i	i	i	i	i	i
CN1C/C(=C\c2ccc(N3CCOCC3)cc2)C(=O)/C(=C/c2ccc(N3CCOCC3)cc2)C1	i	0.8	i	i	i	i	i	i
COc1ccc(S(=O)(=O)N2CCCCC2)cc1NC(=O)c1ccc(CS(C)(=O)=O)cc1	i	1.1	i	i	i	i	i	i
CO[C@@H]1CN(C)C(=O)c2ccc(NC(=O)NC(C)C)cc2OC[C@@H](C)NC[C@@H]1C	i	nt	nt	i	nt	nt	nt	nt
SMILES	C2C12 statin	Efflux pump mplx	Mot1-301 SUMO	Cneo AK release	Yeast cmpd fluor	CaMdr1 efflux inh	CaCdr2 efflux inh	Cdr1 pump inh
Cn1c(SCC(=O)Nc2ccc3nc(SCC(=O)NC4CC4)sc3c2)nnc1-c1ccccc1	nt	1.1	i	i	i	i	i	i
COc1ccc(/C=C/C(=O)Nc2cccc(S(=O)(=O)N3CCCC3)c2)cc1OC	i	1.1	i	i	i	i	i	i
COc1ccccc1NC(=O)c1ccccc1C(=O)Nc1ccccc1OC	i	i	i	i	nt	nt	nt	nt
CN1CCN(C(=O)/C(=C\c2cccs2)NC(=O)c2ccco2)CC1	i	9.7	i	i	i	i	i	i
COc1nc(OC)nc(Oc2ccc([N+](=O)[O-])cc2Cl)n1	nt	i	i	nt	nt	nt	nt	nt
Cc1ccc(OCC(=O)Nc2cnn(CCCC(=O)O)c2)c([N+](=O)[O-])c1	i	3.9	i	nt	i	i	i	i
COc1ccc(CCCc2nnc(SCC(=O)Nc3cc(C)c(C)cc3Br)o2)cc1	i	0.8	i	i	i	i	i	i
C[C@@H]1CN([C@@H](C)CO)C(=O)c2cc(NS(C)(=O)=O)ccc2O[C@@H]1CN(C)S(=O)(=O)c1cccs1	i	nt	nt	i	nt	nt	nt	nt
Cc1ccc(-n2c(N)c(C(=O)Nc3c(C)n(C)n(-c4ccccc4)c3=O)c3nc4ccccc4nc32)cc1C	nt	i	i	nt	nt	nt	nt	nt
Cc1ccc(N(CC(=O)NCCc2ccccc2)C(=O)c2csnn2)cc1	i	i	i	i	nt	nt	nt	nt
CCC1(C(=O)c2ccc(Cl)cc2)C2c3ccccc3OC(=O)C21C(=O)Nc1ccccc1 (centres undefined)	nt	1.8	i	nt	i	i	i	i
NC(=O)c1nc(-c2cccs2)nc2c1[nH]c(=O)n2-c1ccc(F)cc1	i	i	i	i	i	i	i	i
CCc1ccc(C2C(C(=O)O)c3ccccc3C(=O)N2C)cc1 (centres undefined)	i	1.9	i	i	i	i	i	i
C[C@H]1CN([C@@H](C)CO)C(=O)c2cc(-c3ccc(F)cc3)cnc2O[C@@H]1CN(C)C(=O)Cc1ccccn1	i	nt	nt	i	nt	nt	nt	nt
Cc1ccc(NC(=O)CN(C)C(=O)c2cc(C)on2)cc1	i	i	i	i	nt	nt	nt	nt
CCc1ccc(-c2cc3c(=O)n(CC(=O)NCCN4CCCCC4C)nc(C)n3n2)cc1 (centres undefined)	i	1.0	i	i	i	i	i	i
Cc1ccc(-c2ccc3c(c2)O[C@H](CN(C)C(=O)Nc2ccccc2)[C@@H](C)CN([C@H](C)CO)S3(=O)=O)cc1	i	nt	nt	i	nt	nt	nt	nt
COc1ccc2oc(-c3ccco3)cc(=O)c2c1	nt	i	i	i	nt	nt	nt	nt
CN(c1ccccc1)S(=O)(=O)c1ccc(C(=O)Nc2nnc(C3CC3)s2)cc1	nt	i	i	nt	nt	nt	nt	nt
COc1ccc(CCNC(=O)C2CCN(S(=O)(=O)N3CCC4(CC3)OCCO4)CC2)cc1OC	i	1.3	i	i	i	i	i	i
Clc1ccc(Sc2cc(N3CCOCC3)nc(-c3ccccc3)n2)cc1	i	i	i	i	nt	nt	nt	nt
O=C(COC(=O)c1ccccn1)Nc1cccc(Cl)c1Cl	i	i	i	i	nt	nt	nt	nt

Assay outcomes as filed in PubChem BioAssay.
